Assay results reported in ChEMBL document CHEMBL3352465, “The SAR development of substituted purine derivatives as selective CB2 agonists for the treatment of chronic pain” (Bioorg Med Chem Lett, 2014).
Values after ≈ are worked out from the molar mass of the structure shown. Active and inactive are the calls of the source. The calls are words filed in the database; no cut-off is given here.

Legend:
[1] = target: T1, Cannabinoid receptor 2 (Homo sapiens, UniProt P34972); test: Agonist activity at human CB2 receptor expressed in CHO cells by [35S]-GTPgammaS binding assay; format: functional, cell-based
T1 sequence (P34972 whole entry): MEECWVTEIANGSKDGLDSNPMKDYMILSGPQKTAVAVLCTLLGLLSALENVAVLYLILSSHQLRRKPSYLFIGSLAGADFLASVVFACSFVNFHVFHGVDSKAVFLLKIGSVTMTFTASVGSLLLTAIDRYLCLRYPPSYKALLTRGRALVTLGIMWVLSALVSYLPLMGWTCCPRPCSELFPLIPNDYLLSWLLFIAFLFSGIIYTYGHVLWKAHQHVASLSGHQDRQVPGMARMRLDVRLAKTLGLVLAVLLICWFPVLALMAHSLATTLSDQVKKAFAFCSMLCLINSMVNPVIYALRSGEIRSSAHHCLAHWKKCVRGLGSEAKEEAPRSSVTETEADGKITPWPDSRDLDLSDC

[2] = target: T1, Cannabinoid receptor 2; test: Agonist activity at human CB2 receptor expressed in CHO cells by [35S]-GTPgammaS binding assay relative to control; format: functional, cell-based
[3] = target: Cannabinoid receptor 1 (Homo sapiens, UniProt P21554); test: Agonist activity at human CB1 receptor expressed in Sf9 cells by [35S]-GTPgammaS binding assay; format: functional
Chain of Cannabinoid receptor 1 (P21554 whole entry): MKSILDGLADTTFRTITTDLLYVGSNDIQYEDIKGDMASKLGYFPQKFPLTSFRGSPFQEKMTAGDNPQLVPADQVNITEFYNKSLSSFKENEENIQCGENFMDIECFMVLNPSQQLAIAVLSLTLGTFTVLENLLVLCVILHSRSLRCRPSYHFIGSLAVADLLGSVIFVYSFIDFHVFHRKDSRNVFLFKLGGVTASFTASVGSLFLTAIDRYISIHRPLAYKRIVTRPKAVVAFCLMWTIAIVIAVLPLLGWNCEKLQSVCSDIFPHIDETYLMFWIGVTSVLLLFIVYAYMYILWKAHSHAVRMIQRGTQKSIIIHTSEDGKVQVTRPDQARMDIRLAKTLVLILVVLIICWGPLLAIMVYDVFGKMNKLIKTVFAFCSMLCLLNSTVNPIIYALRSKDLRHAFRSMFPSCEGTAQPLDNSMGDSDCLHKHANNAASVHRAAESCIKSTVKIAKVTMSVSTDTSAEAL

[4] = Drug metabolism in human liver microsomes at 2 uM after 0.5 hr by LC/MS/MS analysis; format: ADME; conditions: read-out: Drug metabolism
[5] = Drug metabolism in rat liver microsomes at 2 uM after 0.5 hr by LC/MS/MS analysis; format: ADME; conditions: read-out: Drug metabolism
[6] = Drug metabolism in dog liver microsomes at 2 uM after 0.5 hr by LC/MS/MS analysis; format: ADME, Canis lupus familiaris; conditions: read-out: Drug metabolism
[7] = organism: Rattus norvegicus; test: Inhibition of GABA gated chloride channel in rat cortex at 10 uM by radioligand binding assay
In short: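 Radioligand binding to GABA-gated chloride channels from rat, run by an outside contract lab.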

[8] = Clearance in Sprague-Dawley rat at 1 mg/kg, iv; format: ADME, organism-based; parameters: dose 1 mg/kg, route intravenous; conditions: in vivo
[9] = Volume of distribution at steady state in Sprague-Dawley rat at 1 mg/kg, iv and 1 mg/kg, po; format: ADME, organism-based; conditions: in vivo, read-out: Vdss
In short: (§1)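 Plasma PK after intravenous and oral dosing at 1 mg/kg each route; male Sprague-Dawley rats and male Beagle dogs. Clearance and steady-state volume from the iv leg, half-life and bioavailability from the po leg.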

[10] = Half life in Sprague-Dawley rat at 1 mg/kg, po; format: ADME, organism-based; parameters: dose 1 mg/kg, route oral; conditions: in vivo; in short: as §1
[11] = AUC in Sprague-Dawley rat at 1 mg/kg, iv and 1 mg/kg, po; format: ADME, organism-based; conditions: plasma; in short: as §1
[12] = Cmax in Sprague-Dawley rat at 1 mg/kg, iv and 1 mg/kg, po; format: ADME, organism-based; conditions: in vivo; in short: as §1
[13] = Oral bioavailability in Sprague-Dawley rat at 1 mg/kg; format: ADME, organism-based; conditions: in vivo; in short: as §1
[14] = Clearance in Beagle dog at 1 mg/kg, iv; format: ADME, organism-based, Canis lupus familiaris; parameters: dose 1 mg/kg, route intravenous; conditions: in vivo
[15] = Volume of distribution at steady state in Beagle dog at 1 mg/kg, iv and 1 mg/kg, po; format: ADME, organism-based, Canis lupus familiaris; conditions: in vivo, read-out: Vdss; in short: as §1
[16] = Half life in Beagle dog at 1 mg/kg, po; format: ADME, organism-based, Canis lupus familiaris; parameters: dose 1 mg/kg, route oral; conditions: in vivo; in short: as §1
[17] = AUC in Beagle dog at 1 mg/kg, iv and 1 mg/kg, po; format: ADME, organism-based, Canis lupus familiaris; conditions: plasma; in short: as §1
[18] = Cmax in Beagle dog at 1 mg/kg, iv and 1 mg/kg, po; format: ADME, organism-based, Canis lupus familiaris; conditions: in vivo; in short: as §1
[19] = Oral bioavailability in Beagle dog at 1 mg/kg; format: ADME, organism-based, Canis lupus familiaris; conditions: in vivo; in short: as §1
[20] = system: MDCK; test: Permeability across MDCK cells expressing human P-gp; format: ADME, cell-based, Canis lupus familiaris; conditions: dog
In short: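 Bi-directional permeability was measured across an MDCK line expressing human P-gp to test whether the compound is a P-gp substrate.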

[21] = target: Cytochrome P450 3A4 (Homo sapiens, UniProt P08684); test: Effect on CYP3A4 (unknown origin) up to 10 uM; format: ADME
Chain of Cytochrome P450 3A4 (P08684 whole entry): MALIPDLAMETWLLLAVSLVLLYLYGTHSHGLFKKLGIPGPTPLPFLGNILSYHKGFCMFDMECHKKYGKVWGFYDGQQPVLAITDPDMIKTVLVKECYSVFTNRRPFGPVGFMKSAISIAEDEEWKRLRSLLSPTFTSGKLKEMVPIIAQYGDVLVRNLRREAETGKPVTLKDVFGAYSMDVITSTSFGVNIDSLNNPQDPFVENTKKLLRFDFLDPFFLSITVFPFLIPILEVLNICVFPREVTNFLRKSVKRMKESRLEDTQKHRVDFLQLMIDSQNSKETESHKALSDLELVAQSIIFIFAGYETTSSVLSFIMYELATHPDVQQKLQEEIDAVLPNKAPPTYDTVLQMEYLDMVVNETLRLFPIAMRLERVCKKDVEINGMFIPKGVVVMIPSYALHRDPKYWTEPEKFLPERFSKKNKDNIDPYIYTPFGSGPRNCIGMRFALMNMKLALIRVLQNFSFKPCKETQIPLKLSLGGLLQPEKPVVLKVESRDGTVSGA

[22] = target: T2, Cytochrome P450 1A2 (Homo sapiens, UniProt P05177); test: Effect on CYP1A2 (unknown origin) up to 10 uM; format: ADME
T2 sequence (P05177 whole entry): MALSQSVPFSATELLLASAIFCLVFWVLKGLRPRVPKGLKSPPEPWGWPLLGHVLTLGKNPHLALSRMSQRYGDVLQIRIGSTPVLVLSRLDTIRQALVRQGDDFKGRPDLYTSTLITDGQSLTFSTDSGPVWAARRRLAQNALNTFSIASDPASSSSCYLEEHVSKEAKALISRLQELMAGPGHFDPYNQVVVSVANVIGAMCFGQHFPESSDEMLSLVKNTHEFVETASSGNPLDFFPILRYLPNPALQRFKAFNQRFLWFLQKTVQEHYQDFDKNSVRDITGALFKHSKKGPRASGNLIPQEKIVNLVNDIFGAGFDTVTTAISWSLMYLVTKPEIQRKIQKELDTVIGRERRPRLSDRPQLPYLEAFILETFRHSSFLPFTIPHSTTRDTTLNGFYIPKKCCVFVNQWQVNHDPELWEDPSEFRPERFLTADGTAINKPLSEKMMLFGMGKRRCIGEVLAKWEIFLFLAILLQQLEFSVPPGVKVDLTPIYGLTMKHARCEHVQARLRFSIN

[23] = target: Cytochrome P450 2D6 (Homo sapiens, UniProt P10635); test: Effect on CYP2D6 (unknown origin) up to 10 uM; format: ADME
Chain of Cytochrome P450 2D6 (P10635 whole entry): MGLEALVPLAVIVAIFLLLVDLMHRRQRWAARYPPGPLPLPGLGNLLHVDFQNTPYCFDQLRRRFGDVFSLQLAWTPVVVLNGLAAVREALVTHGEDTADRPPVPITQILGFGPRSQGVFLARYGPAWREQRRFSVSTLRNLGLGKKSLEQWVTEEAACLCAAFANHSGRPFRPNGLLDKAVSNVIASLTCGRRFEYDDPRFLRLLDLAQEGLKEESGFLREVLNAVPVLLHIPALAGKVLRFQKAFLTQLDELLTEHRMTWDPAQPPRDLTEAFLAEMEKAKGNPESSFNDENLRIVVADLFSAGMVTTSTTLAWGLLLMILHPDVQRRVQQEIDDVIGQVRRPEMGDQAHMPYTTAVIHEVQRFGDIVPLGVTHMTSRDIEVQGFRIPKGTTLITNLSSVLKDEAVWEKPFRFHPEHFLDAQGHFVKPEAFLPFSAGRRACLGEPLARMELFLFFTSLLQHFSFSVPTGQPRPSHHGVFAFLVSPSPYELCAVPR

[24] = target: Cytochrome P450 2C9 (Homo sapiens, UniProt P11712); test: Effect on CYP2C9 (unknown origin) up to 10 uM; format: ADME
Chain of Cytochrome P450 2C9 (P11712 whole entry): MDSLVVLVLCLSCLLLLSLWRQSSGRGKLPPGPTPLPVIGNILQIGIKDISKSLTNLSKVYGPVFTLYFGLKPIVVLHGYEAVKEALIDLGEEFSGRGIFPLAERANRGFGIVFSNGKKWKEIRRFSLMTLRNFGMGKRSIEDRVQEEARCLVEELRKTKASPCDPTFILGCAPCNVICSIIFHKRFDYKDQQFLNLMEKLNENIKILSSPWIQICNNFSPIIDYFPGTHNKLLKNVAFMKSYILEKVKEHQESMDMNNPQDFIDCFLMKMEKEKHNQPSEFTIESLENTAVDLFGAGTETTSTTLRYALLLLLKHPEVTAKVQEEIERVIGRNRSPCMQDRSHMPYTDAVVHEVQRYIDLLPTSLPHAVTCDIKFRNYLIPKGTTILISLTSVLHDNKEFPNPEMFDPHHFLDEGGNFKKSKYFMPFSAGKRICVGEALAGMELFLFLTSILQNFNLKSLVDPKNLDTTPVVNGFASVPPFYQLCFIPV

[25] = target: CYP3A4 (Homo sapiens, UniProt P08684); test: Drug metabolism assessed as human CYP3A4-mediated oxidative compound turnover; format: ADME; conditions: recombinant enzyme, read-out: Drug metabolism
Chain of CYP3A4 (P08684 whole entry, canonical isoform): as the sequence (P08684 whole entry) above
In short: (§2)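 Oxidative turnover was assessed with recombinant human P450 enzymes to identify which isoforms contribute to metabolite formation.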

[26] = target: CYP2C9 (Homo sapiens, UniProt P11712); test: Drug metabolism assessed as human CYP2C9-mediated compound turnover; format: ADME; conditions: recombinant enzyme, read-out: Drug metabolism; in short: as §2
Chain of CYP2C9 (P11712 whole entry): as the sequence (P11712 whole entry) above

[27] = target: T3, CYP1A2 (Homo sapiens, UniProt P05177); test: Drug metabolism assessed as human CYP1A2-mediated compound turnover; format: ADME; conditions: recombinant enzyme, read-out: Drug metabolism; in short: as §2
T3 sequence (P05177 whole entry): T2 sequence (P05177 whole entry)

[28] = Drug excretion in rat urine assessed as phase 2 glucuronide metabolite; format: ADME
[29] = Drug excretion in rat bile assessed as phase 2 glucuronide metabolite; format: ADME
[30] = Drug excretion in rat urine assessed as sulfate metabolite; format: ADME
[31] = Drug excretion in rat bile assessed as sulfate metabolite; format: ADME
[32] = system: Rattus norvegicus; test: Analgesic activity in monoiodoacetic acid-induced joint pain rat model assessed as inhibition of differential weight bearing capacity at 1 mg/kg, po administered 20 days post MIA challenge relative to vehicle treated control; format: functional, organism-based; parameters: dose 1 mg/kg
In short: (§3)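 Rats got 0.3 mg MIA intra-articular into the right knee and saline into the left on day 0. On day 20 they were randomized and dosed po with vehicle (1% CMC in water with 0.25% Tween 80), agonist 1 mg/kg, SR-144528 3 mg/kg, or antagonist given 30 min before agonist. Incapacitance (differential hind-limb weight bearing) was read 2 h after agonist; n = 6/group; Dunnett's test versus vehicle.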

[33] = system: Rattus norvegicus; test: Analgesic activity in monoiodoacetic acid-induced joint pain rat model assessed as inhibition of differential weight bearing capacity at 1 mg/kg, po administered 20 days post MIA challenge co-administered with 3 mg/kg SR-144528 relative to vehicle treated control; format: functional, organism-based; in short: as §3
[34] = system: Rattus norvegicus; test: Analgesic activity in monoiodoacetic acid-induced joint pain rat model assessed as inhibition of differential weight bearing capacity compound administered orally post MIA challenge measured 2 hrs after compound dose on day 12 post MIA challenge relative to vehicle treated control; format: functional; conditions: po
In short: (§4)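 MIA knee-joint pain in rats; oral doses of 0.1, 0.3 and 1 mg/kg, with diclofenac 5 mg/kg po as comparator. Differential hind-limb weight bearing was measured by incapacitance tester on day 12 post MIA, 2 h after dosing; n = 5/group; Student's t-test versus vehicle. ED50 was derived from the dose response.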

[35] = system: Rattus norvegicus; test: Analgesic activity in monoiodoacetic acid-induced joint pain rat model assessed as inhibition of differential weight bearing capacity at 1 mg/kg, po bid for 5 days starting 20 days post MIA challenge relative to vehicle treated control; format: functional, organism-based; parameters: dose 1 mg/kg
In short: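 MIA knee-joint pain model in rats; repeat oral dosing at 1.0 mg/kg bid for 5 days. Incapacitance efficacy was compared between day 1 and day 5, and plasma exposures were monitored over the period.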

[36] = system: Rattus norvegicus; test: Toxicity in rat assessed as hypothermia up to 30 mg/kg, po; format: organism-based; parameters: dose 30 mg/kg, route oral; conditions: in vivo
In short: (§5)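 Rats were dosed orally up to 30 mg/kg and checked for hypothermia and for rotorod performance. CP-55,940 0.5 mg/kg ip served as positive control.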

[37] = system: Rattus norvegicus; test: Toxicity in rat assessed as behavioral impairment up to 30 mg/kg, po by rotorod test; format: organism-based; parameters: dose 30 mg/kg, route oral; conditions: in vivo; in short: as §5
[38] = Lipophilicity, log P of the compound; format: physicochemical; conditions: octanol/water
[39] = Aqueous solubility of the compound at pH 6.5; format: physicochemical
In short: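 Aqueous solubility measured at pH 6.5.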

[40] = Dissociation constant, pKa of the compound; format: physicochemical
[41] = system: Rattus norvegicus; test: Analgesic activity in monoiodoacetic acid-induced joint pain rat model assessed as inhibition of differential weight bearing capacity at 5 mg/kg, po measured 2 hrs after compound dose on day 12 post MIA challenge relative to vehicle treated control; format: functional, organism-based; parameters: dose 5 mg/kg; in short: as §4
[42] = Inhibition of GABA gated chloride channel in rat cortex by radioligand binding assay

## Cc1nc(N2CCN(C)CC2)c2nc(-c3ccccc3Cl)n([C@H](C)CO)c2n1
[1]
  EC50: 22.4 nM
[2]
  Efficacy: 81.8%
[3]
  EC50: > 100 µM
[4]
  metabolised at 0.5 h, 2 µM: 22%
[5]
  metabolised at 0.5 h, 2 µM: 50%
[6]
  metabolised at 0.5 h, 2 µM: 42%
[7]
  inhibition: 20%
[8]
  clearance: 32 mL/min/kg
[9]
  Vd: 6 L/kg
[10]
  half-life: 138 min
[11]
  AUC: 514 ng·h/mL
[12]
  Cmax: 87 ng/mL
[13]
  bioavailability: 38%
[14]
  clearance: 38 mL/min/kg
[15]
  Vd: 4 L/kg
[16]
  half-life: 102 min
[17]
  AUC: 437 ng·h/mL
[18]
  Cmax: 43 ng/mL
[19]
  bioavailability: 23%
[20]
  permeability: impermeable
[21]
  Activity: Not Active
[22]
  Activity: Not Active
[23]
  Activity: Not Active
[24]
  Activity: Not Active
[25]
  metabolised: 80%
[26]
  metabolised: 80%
[27]
  metabolised: 80%
[28]
  Drug excretion: metabolite_detected
[29]
  Drug excretion: metabolite_detected
[30]
  Drug excretion: metabolite_detected
[31]
  Drug excretion: metabolite_detected
[32]
  inhibition: Active
[33]
  inhibition: inactive
[34]
  ED50: 0.16 mg/kg
[35]
  inhibition: Active
[36]
  Activity: Toxic
[37]
  Activity: Toxic
[38]
  logP: 3.1
[39]
  solubility: 1800 µg/mL (≈ 4490 µM)
[40]
  pKa: 7.5
[41]
  inhibition: Active

## CCN1CCN(c2nc(C)nc3c2nc(-c2ccccc2Cl)n3CCOC)CC1
[7]
  inhibition: 97%

## Cc1nc(N2CCN(C)CC2)c2nc(-c3ccccc3Cl)n([C@@H](C)CO)c2n1
[1]
  EC50: 12.5 nM
[2]
  Efficacy: 96.5%
[3]
  EC50: > 100 µM
[4]
  metabolised at 0.5 h, 2 µM: 11%
[5]
  metabolised at 0.5 h, 2 µM: 79%
[6]
  metabolised at 0.5 h, 2 µM: 60%

## Cc1nc(N2CCN(C)CC2)c2nc(-c3ccccc3Cl)n(C3CCOCC3)c2n1 [LY2828360]
[7]
  inhibition: 85%
[42]
  Ki: 2200 nM
[19]
  bioavailability: 76%
[38]
  logP: 3.2
[39]
  solubility: 100 µg/mL (≈ 234 µM)
[40]
  pKa: 7.2

## Cc1nc(N2CCN(C)CC2)c2nc(-c3ccccc3Cl)n(CC(C)(C)O)c2n1
[1]
  EC50: 5.9 nM
[2]
  Efficacy: 85.4%
[3]
  EC50: > 100 µM
[4]
  metabolised at 0.5 h, 2 µM: 24%
[5]
  metabolised at 0.5 h, 2 µM: 92%
[6]
  metabolised at 0.5 h, 2 µM: 52%
[7]
  inhibition: 83%
